The source made the active and inactive calls. No cut-off for these calls is given here.
Legend:
[1] = Selectivity for HCV isolate BK NS4A-tethered single chain NS3 serine protease over human neutrophil elastase
[2] = (§1) AUC in rat at 3 mg/kg, po; assay type: ADME, organism-based, Plasma; parameters: dose 3 mg/kg, route oral; conditions: plasma
[3] = Inhibition of HCV isolate BK NS4A-tethered single chain NS3 serine protease; parameters: species or system Hepatitis C virus (isolate BK)
Method in brief: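 Continuous (kinetic) assay using the NS4A-tethered single-chain NS3 serine protease. The result is reported as K_i*, an equilibrium constant covering the reversible covalent ketone–serine adduct plus other inhibitor–enzyme contacts.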

Hepatitis C virus = experiment: Antiviral activity against HCV in human Huh7 cells by replicon-based ELISA; assay type: functional, Hepacivirus hominis; conditions: Huh-7
Method in brief: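 Replicon assay run only on compounds with good enzyme potency. The value is EC90, the concentration that inhibits 90% of replicon replication.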

[4] = Bioavailability in dog; assay type: ADME, organism-based, Canis lupus familiaris; conditions: in vivo
[5] = Bioavailability in monkey; assay type: ADME, organism-based, Macaca mulatta; conditions: rhesus monkey, in vivo
Rattus norvegicus = experiment: as §1; assay type: ADME, organism-based, Plasma; parameters: dose 3 mg/kg, route oral; conditions: in vivo

Selectivity ratio [1]	AUC [2]	Ki [3]	EC90 (Hepatitis C virus)	bioavailability [4]	bioavailability [5]	Activity (Rattus norvegicus)	EC90 (Hepatitis C virus; Hepacivirus hominis)	Structure (SMILES)	Activity (Hepatitis C virus; Hepacivirus hominis)
1600	705 nM·h	0.007 µM	0.15 µM	–	–	–	–	C=CCNC(=O)C(=O)C(CC1CC1)NC(=O)[C@@H]1[C@@H]2[C@H](CN1C(=O)[C@@H](NC(=O)N[C@H](CN1Cc3ccccc3S1(=O)=O)C(C)(C)C)C(C)(C)C)C2(C)C (some centres not stated)	–
–	–	0.014 µM	0.35 µM	34%	4%	–	–	CC(C)(C)NC(=O)N[C@H](C(=O)N1C[C@H]2[C@@H]([C@H]1C(=O)NC(CC1CCC1)C(=O)C(N)=O)C2(C)C)C(C)(C)C (some centres not stated) [BOCEPREVIR]	–
230	90 nM·h	0.011 µM	0.2 µM	–	–	–	–	C=CCNC(=O)C(=O)C(CCC)NC(=O)[C@@H]1[C@@H]2[C@H](CN1C(=O)[C@@H](NC(=O)N[C@H](CN1CCCS1(=O)=O)C(C)(C)C)C(C)(C)C)C2(C)C (some centres not stated)	–
130	–	0.041 µM	0.4 µM	–	–	–	–	C=CCNC(=O)C(=O)C(CCC)NC(=O)[C@@H]1[C@@H]2[C@H](CN1C(=O)[C@@H](NC(=O)NC1(CN3Cc4sccc4S3(=O)=O)CCCCC1)C(C)(C)C)C2(C)C (some centres not stated)	–
6100	1430 nM·h	0.005 µM	0.08 µM	–	–	–	–	C=CCNC(=O)C(=O)C(CCCC)NC(=O)[C@@H]1[C@@H]2[C@H](CN1C(=O)[C@@H](NC(=O)N[C@H](CN1Cc3ccccc3S1(=O)=O)C(C)(C)C)C(C)(C)C)C2(C)C (some centres not stated)	–
19	–	0.007 µM	0.15 µM	–	–	–	–	C=CCNC(=O)C(=O)C(CCC)NC(=O)[C@@H]1[C@@H]2[C@H](CN1C(=O)[C@@H](NC(=O)N[C@H](CN1Cc3ccccc3S1(=O)=O)C(C)(C)C)C1CCCCC1)C2(C)C (some centres not stated)	–
1500	–	0.03 µM	–	–	–	Not Active	–	C=CCNC(=O)C(=O)C(CC1CCC1)NC(=O)[C@@H]1[C@@H]2[C@H](CN1C(=O)[C@@H](NC(=O)N[C@H](CN1Cc3ccccc3S1(=O)=O)C(C)(C)C)C(C)(C)C)C2(C)C (some centres not stated)	inactive
650	670 nM·h	0.006 µM	0.2 µM	–	–	–	–	C=CCNC(=O)C(=O)C(CCC)NC(=O)[C@@H]1[C@@H]2[C@H](CN1C(=O)[C@@H](NC(=O)N[C@H](CN1CCCCS1(=O)=O)C(C)(C)C)C(C)(C)C)C2(C)C (some centres not stated)	–
55	–	0.018 µM	–	–	–	–	inactive	C=CCNC(=O)C(=O)C(CCC)NC(=O)[C@@H]1[C@@H]2[C@H](CN1C(=O)[C@@H](NC(=O)N[C@H](CN1Cc3ccccc3S1(=O)=O)C1CCCCC1)C(C)(C)C)C2(C)C (some centres not stated)	–
650	373 nM·h	0.003 µM	–	–	–	–	–	C=CCNC(=O)C(=O)C(CCC)NC(=O)[C@@H]1[C@@H]2[C@H](CN1C(=O)[C@@H](NC(=O)N[C@H](CN1Cc3ccccc3S1(=O)=O)C(C)(C)C)C(C)(C)C)C2(C)C (some centres not stated)	–
380	–	0.0009 µM	0.25 µM	–	–	Not Active	–	C#CCCC(NC(=O)[C@@H]1[C@@H]2[C@H](CN1C(=O)[C@@H](NC(=O)N[C@H](CN1Cc3ccccc3S1(=O)=O)C(C)(C)C)C(C)(C)C)C2(C)C)C(=O)C(=O)NCC=C (some centres not stated)	–
80	–	0.059 µM	0.35 µM	–	–	–	–	C=CCNC(=O)C(=O)C(CCC)NC(=O)[C@@H]1[C@@H]2[C@H](CN1C(=O)[C@@H](NC(=O)N[C@H](CN1CCCNS1(=O)=O)C(C)(C)C)C(C)(C)C)C2(C)C (some centres not stated)	–
50	–	0.005 µM	0.15 µM	–	–	–	–	C=CCNC(=O)C(=O)C(CCC)NC(=O)[C@@H]1[C@@H]2[C@H](CN1C(=O)[C@@H](NC(=O)N[C@H](CN1Cc3ccccc3S1(=O)=O)C(C)(C)C)C1(C)CCCCC1)C2(C)C (some centres not stated)	–
310	–	0.015 µM	0.23 µM	–	–	–	–	C=CCNC(=O)C(=O)C(CCC)NC(=O)[C@@H]1[C@@H]2[C@H](CN1C(=O)[C@@H](NC(=O)N[C@H](CN1C(=O)c3ccccc3S1(=O)=O)C(C)(C)C)C(C)(C)C)C2(C)C (some centres not stated)	–
150	430 nM·h	0.01 µM	0.15 µM	–	–	–	–	C=CCNC(=O)C(=O)C(CCC)NC(=O)[C@@H]1[C@@H]2[C@H](CN1C(=O)[C@@H](NC(=O)N[C@H](CN1Cc3sccc3S1(=O)=O)C(C)(C)C)C(C)(C)C)C2(C)C (some centres not stated)	–
490	200 nM·h	0.014 µM	0.15 µM	–	–	–	–	C=CCNC(=O)C(=O)C(CCC)NC(=O)[C@@H]1[C@@H]2[C@H](CN1C(=O)[C@@H](NC(=O)N[C@H](CN1CCCN(C)S1(=O)=O)C(C)(C)C)C(C)(C)C)C2(C)C (some centres not stated)	–
68	–	0.003 µM	0.1 µM	–	–	–	–	C=CCNC(=O)C(=O)C(CCC)NC(=O)[C@@H]1[C@@H]2[C@H](CN1C(=O)[C@@H](NC(=O)N[C@H](CN1Cc3sccc3S1(=O)=O)C(C)(C)C)C1(C)CCCCC1)C2(C)C (some centres not stated)	–
10	–	0.014 µM	0.1 µM	–	–	–	–	C=CCNC(=O)C(=O)C(CCC)NC(=O)[C@@H]1[C@@H]2[C@H](CN1C(=O)[C@@H](NC(=O)N[C@H](CN1Cc3sccc3S1(=O)=O)C(C)(C)C)C1CCCCC1)C2(C)C (some centres not stated)	–
50	180 nM·h	0.03 µM	0.25 µM	–	–	–	–	C=CCNC(=O)C(=O)C(CCC)NC(=O)[C@@H]1[C@@H]2[C@H](CN1C(=O)[C@@H](NC(=O)N[C@H](CN1CCCCS1(=O)=O)C1CCCCC1)C(C)(C)C)C2(C)C (some centres not stated)	–
